Assays:
Plasmodium berghei [1] = assay: Antimalarial activity against Plasmodium berghei infected in Swiss Webster mouse assessed as mouse survival rate at 0.1 mg/kg administered once daily via oral gavage for 4 consecutive days beginning 1 hr after infection measured on day 5 post infection relative to control; format: functional
Method in brief: (§1)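 Mice given an intraperitoneal injection of P. berghei-infected erythrocytes taken from a previously infected animal. Oral dosing once daily for 4 consecutive days, starting 1 h after infection. Vehicle: polyethylene glycol 300/propylene glycol/water (weight ratio 55/25/20). Percent survival recorded daily from day 4 to day 20. Chloroquine 30 mg/kg and vehicle-only groups served as controls.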

Plasmodium berghei [2] = assay: Antimalarial activity against Plasmodium berghei infected in Swiss Webster mouse assessed as mouse survival rate at 0.4 mg/kg administered once daily via oral gavage for 4 consecutive days beginning 1 hr after infection measured on day 6 post infection relative to control; format: functional; method in brief: as §1
Plasmodium berghei [3] = assay: Antimalarial activity against Plasmodium berghei infected in Swiss Webster mouse assessed as mouse survival rate at 100 mg/kg administered once daily via oral gavage for 4 consecutive days beginning 1 hr after infection measured on day 8 post infection relative to control; format: functional; method in brief: as §1
Plasmodium berghei [4] = assay: Antimalarial activity against Plasmodium berghei infected in Swiss Webster mouse assessed as mouse survival rate at 33 mg/kg administered once daily via oral gavage for 4 consecutive days beginning 1 hr after infection measured on day 10 post infection relative to control; format: functional
Method in brief: (§2)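 P. berghei-infected erythrocytes taken from a previously infected mouse were injected intraperitoneally. Oral dosing, once daily for 4 consecutive days, began 1 h after infection, in polyethylene glycol 300/propylene glycol/water (55/25/20 by weight). Chloroquine at 30 mg/kg was the positive control, with a vehicle-only group. Percent survival was recorded daily from day 4 to day 20.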

Plasmodium berghei [5] = assay: Antimalarial activity against Plasmodium berghei infected in Swiss Webster mouse assessed as mouse survival rate at 3.7 mg/kg administered once daily via oral gavage for 4 consecutive days beginning 1 hr after infection measured on day 7 post infection relative to control; format: functional; method in brief: as §2
Plasmodium berghei [6] = assay: Antimalarial activity against Plasmodium berghei infected in Swiss Webster mouse assessed as mouse survival rate at 33 mg/kg administered once daily via oral gavage for 4 consecutive days beginning 1 hr after infection measured on day 11 post infection relative to control; format: functional; method in brief: as §2
Plasmodium berghei [7] = assay: Antimalarial activity against Plasmodium berghei infected in Swiss Webster mouse assessed as mouse survival rate at 1.2 mg/kg administered once daily via oral gavage for 4 consecutive days beginning 1 hr after infection measured on day 4 post infection relative to control; format: functional; method in brief: as §1
Plasmodium berghei [8] = assay: Antimalarial activity against Plasmodium berghei infected in Swiss Webster mouse assessed as mouse survival rate at 0.1 mg/kg administered once daily via oral gavage for 4 consecutive days beginning 1 hr after infection measured on day 6 post infection relative to control; format: functional; method in brief: as §1
Plasmodium berghei [9] = assay: Antimalarial activity against Plasmodium berghei infected in Swiss Webster mouse assessed as mouse survival rate at 0.1 mg/kg administered once daily via oral gavage for 4 consecutive days beginning 1 hr after infection measured on day 4 post infection relative to control; format: functional; method in brief: as §1
Plasmodium berghei [10] = assay: Antimalarial activity against Plasmodium berghei infected in Swiss Webster mouse assessed as mouse survival rate at 200 mg/kg administered once daily via oral gavage for 4 consecutive days beginning 1 hr after infection measured on day 8 post infection relative to control; format: functional; method in brief: as §2
[11] = Metabolic stability in human hepatocytes at 22 uM after 44 hrs; format: ADME, cell-based, Hepatocyte
Plasmodium berghei [12] = assay: Antimalarial activity against Plasmodium berghei infected in Swiss Webster mouse assessed as mouse survival rate at 0.4 mg/kg administered once daily via oral gavage for 4 consecutive days beginning 1 hr after infection measured on day 5 post infection relative to control; format: functional; method in brief: as §1
Plasmodium berghei [13] = assay: Antimalarial activity against Plasmodium berghei infected in Swiss Webster mouse assessed as mouse survival rate at 1.2 mg/kg administered once daily via oral gavage for 4 consecutive days beginning 1 hr after infection measured on day 6 post infection relative to control; format: functional; method in brief: as §1
Plasmodium berghei [14] = assay: Antimalarial activity against Plasmodium berghei infected in Swiss Webster mouse assessed as mouse survival rate at 1.2 mg/kg administered once daily via oral gavage for 4 consecutive days beginning 1 hr after infection measured on day 7 post infection relative to control; format: functional; method in brief: as §1
Plasmodium berghei [15] = assay: Antimalarial activity against Plasmodium berghei infected in Swiss Webster mouse assessed as mouse survival rate at 100 mg/kg administered once daily via oral gavage for 4 consecutive days beginning 1 hr after infection measured on day 4 post infection relative to control; format: functional; method in brief: as §1
Plasmodium berghei [16] = assay: Antimalarial activity against Plasmodium berghei infected in Swiss Webster mouse assessed as mouse survival rate at 100 mg/kg administered once daily via oral gavage for 4 consecutive days beginning 1 hr after infection measured on day 10 post infection relative to control; format: functional; method in brief: as §1
Plasmodium berghei [17] = assay: Antimalarial activity against Plasmodium berghei infected in Swiss Webster mouse assessed as mouse survival rate at 11 mg/kg administered once daily via oral gavage for 4 consecutive days beginning 1 hr after infection measured on day 7 post infection relative to control; format: functional; method in brief: as §2
[18] = Metabolic stability in rat hepatocytes at 22 uM after 44 hrs; format: ADME, cell-based, Hepatocyte
Plasmodium falciparum [19] = assay: Antimalarial activity against chloroquine-sensitive Plasmodium falciparum 3D7 infected in human erythrocytes assessed as reduction in [3H]-hypoxanthine incorporation preincubated for 24 hrs followed by [3H]-hypoxanthine addition measured after 24 hrs by scintillation counting method; format: functional, cell-based
Method in brief: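 P. falciparum 3D7 cultures were exposed to the compound for 48 h, with atovaquone as the reference control. IC50 was taken from three replicates.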

Plasmodium berghei [20] = assay: Antimalarial activity against Plasmodium berghei infected in Swiss Webster mouse assessed as mouse survival rate at 0.4 mg/kg administered once daily via oral gavage for 4 consecutive days beginning 1 hr after infection measured on day 4 post infection relative to control; format: functional; method in brief: as §1
Plasmodium berghei [21] = assay: Antimalarial activity against Plasmodium berghei infected in Swiss Webster mouse assessed as mouse survival rate at 200 mg/kg administered once daily via oral gavage for 4 consecutive days beginning 1 hr after infection measured on day 9 post infection relative to control; format: functional; method in brief: as §2
Plasmodium berghei [22] = assay: Antimalarial activity against Plasmodium berghei infected in Swiss Webster mouse assessed as mouse survival rate at 3.7 mg/kg administered once daily via oral gavage for 4 consecutive days beginning 1 hr after infection measured on day 5 post infection relative to control; format: functional; method in brief: as §2
Plasmodium berghei [23] = assay: Antimalarial activity against Plasmodium berghei infected in Swiss Webster mouse assessed as mouse survival rate at 33 mg/kg administered once daily via oral gavage for 4 consecutive days beginning 1 hr after infection measured on day 8 post infection relative to control; format: functional; method in brief: as §2
Plasmodium berghei [24] = assay: Antimalarial activity against Plasmodium berghei infected in Swiss Webster mouse assessed as mouse survival rate at 200 mg/kg administered once daily via oral gavage for 4 consecutive days beginning 1 hr after infection measured on day 5 post infection relative to control; format: functional; method in brief: as §2
Plasmodium falciparum [25] = assay: Antimalarial activity against Plasmodium falciparum 3D7 0087/N9 infected in NOD/SCID IL2R gamma null mouse assessed as reduction in parasitemia administered once daily via oral gavage for 4 consecutive days measured on day 4 post infection; format: functional; conditions: 3D7 0087/N9, po, 96 h
Method in brief: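 Human-erythrocyte-engrafted NODscidIL2Rγnull mice carrying P. falciparum Pf3D70087/N9 in peripheral blood; compound given orally once daily for four consecutive days.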

| Compound | survival at 0.1 mg/kg (Plasmodium berghei [1]) [%] | survival at 0.4 mg/kg (Plasmodium berghei [2]) [%] | survival at 100 mg/kg (Plasmodium berghei [3]) [%] | survival at 33 mg/kg (Plasmodium berghei [4]) [%] | survival at 3.7 mg/kg (Plasmodium berghei [5]) [%] | survival at 33 mg/kg (Plasmodium berghei [6]) [%] | survival at 1.2 mg/kg (Plasmodium berghei [7]) [%] | survival at 0.1 mg/kg (Plasmodium berghei [8]) [%] | survival at 0.1 mg/kg (Plasmodium berghei [9]) [%] | Stability [11] | survival at 0.4 mg/kg (Plasmodium berghei [12]) [%] | survival at 100 mg/kg (Plasmodium berghei [15]) [%] | survival at 100 mg/kg (Plasmodium berghei [16]) [%] | survival at 11 mg/kg (Plasmodium berghei [17]) [%] | Stability [18] | IC50 (Plasmodium falciparum [19]) [nM] | survival at 0.4 mg/kg (Plasmodium berghei [20]) [%] | survival at 3.7 mg/kg (Plasmodium berghei [22]) [%] | survival at 33 mg/kg (Plasmodium berghei [23]) [%] | ED90 (Plasmodium falciparum [25]) [mg/kg] | other results |
| --- | --- | --- | --- | --- | --- | --- | --- | --- | --- | --- | --- | --- | --- | --- | --- | --- | --- | --- | --- | --- | --- |
| CCCC1(O)CN(C(=O)c2cnc(Oc3ccc4c(c3C)B(O)OC4)cn2)C1 | 100 | 100 | 100 | 100 | 0 | 100 | 100 | 100 | 100 | Stable | 100 | 100 | 100 | 80 | Stable | 54 | 100 | 100 | 100 | – | survival at 200 mg/kg (Plasmodium berghei [10]): 100%; survival at 1.2 mg/kg (Plasmodium berghei [13]): 100%; survival at 1.2 mg/kg (Plasmodium berghei [14]): 0%; survival at 200 mg/kg (Plasmodium berghei [21]): 100%; survival at 200 mg/kg (Plasmodium berghei [24]): 100% |
| CCC1(O)CN(C(=O)c2cnc(Oc3ccc4c(c3C)B(O)OC4)cn2)C1 | 100 | 100 | 100 | 20 | 0 | 20 | 100 | 100 | 100 | Stable | 100 | 100 | 100 | 40 | Stable | 55 | 100 | 100 | 100 | 0.84 | survival at 200 mg/kg (Plasmodium berghei [10]): 100%; survival at 1.2 mg/kg (Plasmodium berghei [13]): 100%; survival at 1.2 mg/kg (Plasmodium berghei [14]): 0%; survival at 200 mg/kg (Plasmodium berghei [21]): 100%; survival at 200 mg/kg (Plasmodium berghei [24]): 100% |
| Cc1c(Oc2cnc(C(=O)N3CC(O)(C(F)(F)F)C3)cn2)ccc2c1B(O)OC2 | 100 | 100 | 100 | 50 | 0 | 50 | – | 100 | 100 | Stable | 100 | 100 | 100 | 100 | Stable | 8 | 100 | 100 | 100 | < 5 | – |
| Cc1c(Oc2cnc(C(=O)N3CC(O)(C(C)C)C3)cn2)ccc2c1B(O)OC2 | 100 | 100 | 100 | 100 | 0 | 100 | – | 100 | 100 | Stable | 100 | 100 | 100 | 60 | Stable | 57 | 100 | 100 | 100 | < 5 | survival at 200 mg/kg (Plasmodium berghei [10]): 100%; survival at 200 mg/kg (Plasmodium berghei [21]): 100%; survival at 200 mg/kg (Plasmodium berghei [24]): 100% |
| Cc1c(Oc2cnc(C(=O)N3CC(O)(C4CC4)C3)cn2)ccc2c1B(O)OC2 | 100 | 100 | 100 | 40 | 0 | 40 | 100 | 100 | 100 | Stable | 100 | 100 | 100 | 0 | Stable | 134 | 100 | 100 | 100 | < 5 | survival at 1.2 mg/kg (Plasmodium berghei [13]): 100%; survival at 1.2 mg/kg (Plasmodium berghei [14]): 0% |
